mIAP inh: blocks mouse intestinal alkaline phosphatase. inhibition, % at 10 µM. purified mouse IAP, CDP-Star luminescence, 30 min. 330,000 tested, 0.2% active;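 active = inhibition of at least 40% at 10 µM in the primary screen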;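 also: plate controls were DMSO with enzyme for no effect and no enzyme wells for full effect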
hIAP act: human IAP activation. AID 2524. P09923. 330,000 tested, 0.16% active. activation factor at 10 µM. purified human IAP, CDP-Star luminescence, 30 min; stronger effect = higher value; 1 = vehicle-only enzyme, 0 = enzyme-free background;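 active = activation factor of the enzyme at least 2-fold when tested at 20 µM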
Target sequence (P09923 whole entry, looked up): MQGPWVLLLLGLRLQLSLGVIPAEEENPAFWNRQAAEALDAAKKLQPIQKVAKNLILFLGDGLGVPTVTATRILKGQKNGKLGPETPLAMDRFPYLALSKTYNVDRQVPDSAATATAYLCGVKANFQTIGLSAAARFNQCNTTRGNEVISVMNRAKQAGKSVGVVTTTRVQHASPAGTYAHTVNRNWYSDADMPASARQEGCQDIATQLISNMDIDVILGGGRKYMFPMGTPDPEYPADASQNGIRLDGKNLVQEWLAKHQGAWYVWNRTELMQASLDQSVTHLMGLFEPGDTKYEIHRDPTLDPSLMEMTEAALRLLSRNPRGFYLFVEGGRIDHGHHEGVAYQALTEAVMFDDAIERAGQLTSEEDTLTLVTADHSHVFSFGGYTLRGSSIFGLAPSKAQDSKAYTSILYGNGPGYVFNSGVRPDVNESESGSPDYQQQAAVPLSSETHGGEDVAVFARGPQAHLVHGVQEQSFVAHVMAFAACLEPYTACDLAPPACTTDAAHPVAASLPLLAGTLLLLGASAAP
bIAP act: intestinal alkaline phosphatase (bovine) activation. purified bovine IAP, CDP-star luminescence, 30 min; stronger effect = higher value; fold of DMSO-control signal, blank-subtracted. activation factor at 20 µM. 200,000 tested, 0.17% active;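 active = activation factor of 2 or more at 20 µM, a signal rise over negative controls twice the positive control's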
mIAP act: mouse IAP activation; activation factor at 10 µM; AID 2805; muIAP, CDP-Star luminescence, 30 min; stronger effect = higher value; 1 = vehicle-only enzyme signal, 0 = enzyme-free wells; 330,000 tested, 0.24% active;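 active = activation factor of at least 2 at 20 µM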
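Assay system: mouse IAP enzyme; reagent: chemiluminescent substrate CDP-Star; dosing: test compounds delivered from DMSO solution; schedule: 30 min at room temperature; measured by: luminescence from enzymatic CDP-Star hydrolysis; controls: DMSO-only wells and no-enzyme negative control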
hIAP block: human IAP inhibition | P09923 | purified IAP, CDP-Star luminescence, 30 min | inhibition, % at 10 µM | 330,000 tested, 0.12% active | AID 2544;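 active = inhibition reaching a set limit with compound at 10 µM in the primary screen, cut at about 35% in these data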;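 also: plate controls were DMSO wells with enzyme for no effect and no-enzyme buffer wells for full effect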
bIAP inhibitor: blocks bovine intestinal alkaline phosphatase activity. purified bovine IAP, CDP-star luminescence, 30 min. inhibition, % at 20 µM. 190,000 tested, under 10 active. AID 1019;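 active = over 50% inhibition of intestinal alkaline phosphatase at 20 µM in the single-dose screen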
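Assay system: bovine IAP enzyme; medium: DEA buffer 100 mM, pH 9.8, with MgCl2 1.0 mM, ZnCl2 0.02 mM; doses: 20 µM single dose; incubation: enzyme reaction for 30 min at room temperature; detection: CDP-star luminescence signal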
hIAP act conf: human IAP activation confirmation | shares compounds with hIAP act | purified IAP, CDP-Star luminescence, 30 min; stronger effect = lower value | activation (%Activity, negative = activation), % at 8.3 µM | 880 tested, 10% active | AID 434926;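 active = at least twofold enzyme activation in any of six single-dose repeats, which the averaged readout prints as negative percent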
The depositor's hits bear a star; nt = no result shown. Only some compounds are listed: those with a hit (about 0.77% of all), similar ones and a draw of the others.

SMILES	mIAP inh	hIAP act	bIAP act	mIAP act	hIAP block	bIAP inhibitor	hIAP act conf
COc1ccc(C(C(=O)NC(C)(C)C)N(C(=O)CCC(=O)Nc2cc(C)on2)c2ccc(C)c(C)c2)cc1 (centres undefined)	0	1	nt	1	-1	nt	nt
COc1ccc(C)cc1N(C(=O)c1ccco1)C(C(=O)NC1CCCC1)c1cc(OC)c(OC)c(OC)c1 (centres undefined)	-5	1.1	nt	1.1	-6	nt	nt
CC1OC(Oc2c(-c3cc(O)c(O)c(O)c3)oc3cc(O)cc(O)c3c2=O)C(O)C(O)C1O (centres undefined)	14	1.1	nt	0.86	-11	nt	nt
CC(Cc1cccs1)NC(=O)Nc1ccccc1 (centres undefined)	-11	1	0.7	1.1	0	26	nt
Cc1cccc(SCc2noc(C(=O)NCC3CCCO3)c2C(=O)O)c1 (centres undefined)	4	0.65	1	0.96	35*	-2	-213*
Cc1ccc(C2=NN(C3=NN=C(N)Cc4ncnn43)C(O)(C(F)(F)F)C2)cc1 (centres undefined)	17	0.84	1.5	0.83	16	-47	nt
CCOC(=O)Cn1c(=O)c2c(nc3n2CC(C)CN3Cc2ccccc2)n(C)c1=O (centres undefined)	-9	1.1	nt	1.1	-12	nt	nt
CC(C)(C)OC(=O)N1CCC(NC(=O)c2[nH]cnc2C(=O)Nc2ccon2)CC1	17	2.7*	nt	0.83	-174	nt	37
CCOC(=O)c1cnn(-c2ccccc2)c1-c1ccncc1	0	0.99	nt	1	1	nt	nt
N#CCC(=O)Nc1ccc(C(=O)NNC(=S)NC2CCCCC2)cc1	-2	1.8	nt	1	-76	nt	nt
O=C(Nc1cccc(Cl)c1)N1CCCCCC1	1	0.62	nt	0.99	38*	nt	-55
Cn1c(=O)c2c(nc(N/N=C/c3cccs3)n2C)n(C)c1=O	-4	1.1	nt	1	-15	nt	nt
CCc1ccc(NC(=O)C2CCN(S(=O)(=O)c3c(C)[nH]c(=O)[nH]c3=O)CC2)cc1	-6	2.5*	1.1	1.1	-152	-9	4
COc1ccccc1N(C)S(=O)(=O)c1ccc(Cl)c(C(=O)NNC(=O)c2ccccc2O)c1	38	2.3*	nt	0.62	-134	nt	59
N#C/C(=C\c1ccc(-c2cccc([N+](=O)[O-])c2)o1)C(=O)Nc1nc(-c2cccs2)cs1	28	0.53	nt	0.72	47*	nt	-64
COc1ccc(C[C@H]2CN3C(=NC[C@@H]3C(C)C)N2CCNC(=O)CCC2CCCCC2)cc1	-2	0.85	1.1	1	14	-15	nt
CC(C)=CCCC(C)CN1CCC(N2CCC(C(=O)NC(C)C)CC2)CC1 (centres undefined)	5	1	1.1	0.95	-4	-11	nt
Nc1cc(Nc2ccccc2)ccn1	4	0.62	nt	0.96	38*	nt	8
CSc1ccccc1NC(=O)c1csc(C)c1	0	0.65	nt	1	35*	nt	-55
Cc1ccc(NC(=O)C(Cc2ccccc2)n2cccc2)cc1 (centres undefined)	-28	1.1	nt	1.3	-14	nt	nt
CN(N=Nc1ccc([N+](=O)[O-])cc1)c1ccccc1	19	0.85	0.9	0.81	15	6	nt
CCN1/C(=C/c2ccc3cc(C)ccc3[n+]2CC)Sc2ccc3sccc3c21	43*	0.65	nt	0.57	35*	nt	0
CC(/C=N/NC(=O)c1n[nH]c2c1CCC2)=C\c1ccccc1	2	1.5	1	0.98	-52	2	nt
CCC(OC(=O)C1=Cc2ccccc2OC1)C(=O)NC1CCCC1 (centres undefined)	3	0.34	0.9	0.97	66*	9	-53*
C/C(CC(=O)Nc1ccc2ccccc2c1)=N\NC(=O)c1cnccn1	6	1.1	0.9	0.94	-9	14	nt
SMILES	mIAP inh	hIAP act	bIAP act	mIAP act	hIAP block	bIAP inhibitor	hIAP act conf
O=C(COC(=O)c1cc(S(=O)(=O)NCc2ccccc2)ccc1O)c1cc2ccccc2o1	8	0.92	nt	0.92	8	nt	nt
Cc1ccc(-c2[nH]ncc2C(=O)c2ccc(Br)cc2)c(O)c1	1	2*	nt	0.99	-105	nt	1
Cc1c(C(=O)NNC(=S)Nc2ccc(S(N)(=O)=O)cc2)oc2ccccc12	19	2.1*	nt	0.81	-105	nt	-5
O=C1CC(c2ccc(O)cc2)Oc2cc(O)cc(O)c21 (centres undefined)	-1	1	1.1	1	-2	-13	nt
CC(=O)Nc1ccc(S(=O)(=O)N2CCN=C2SCc2ccc([N+](=O)[O-])cc2)cc1	-2	1	nt	1	-2	nt	nt
COc1ccc(NC(=O)CCN2CCN(S(=O)(=O)c3cc(Cl)ccc3OC)CC2)cc1	6	0.64	1	0.94	36*	4	36
NS(=O)(=O)c1ccc(NC(=O)c2cc(Cl)sc2Cl)cc1	8	1	nt	0.92	0	nt	nt
COc1ccc(C(=O)N2CCN(C(=O)CC(C)C)CC2)cc1OC	4	1.1	1	0.96	-8	0	nt
CCOc1cc(/C=C2/C(=O)ON=C2C)cc(Br)c1O	5	0.61	nt	0.95	38*	nt	9
Cc1ccc(NC(=S)NC(NC(=O)c2ccccc2)C(Cl)(Cl)Cl)c(C)c1 (centres undefined)	-84	1.1	1.2	1.8	-6	-18	nt
Cc1cc(C)c(S(=O)(=O)Nc2ccc(O)cc2)cc1C	1	1.1	0.9	0.99	-7	13	nt
COc1cc(C(=O)NCC(=O)N/N=C/c2ccc(-c3ccc([N+](=O)[O-])cc3)o2)cc(OC)c1OC	14	0.64	nt	0.86	36*	nt	19
COc1c(C)cccc1C(=O)NC(=S)Nc1ccccc1N1CCCC1	11	0.65	nt	0.89	35*	nt	-34
CCOC(=O)C1=C(c2ccc(OC)cc2)OC(N)=C(C#N)C1c1cccnc1 (centres undefined)	-4	3*	nt	1	-195	nt	-1
CC1=NN(Cc2ccccc2)C(=O)/C1=C\c1ccc(N(C)C)cc1	23	0.63	0.6	0.77	37*	39	66
Cn1c(=O)[nH]c(=O)c2c1nc(N1CCCCCC1)n2CCSc1nc2ccccc2o1	-11	1	0.9	1.1	0	5	nt
CC(=O)C[C@H](O)CC(=O)[C@H]1OC(=O)CCCCCCCCc2ccccc21	-4	1.1	nt	1	-10	nt	nt
O=C(O)c1ccc(NC(=S)NC2CCCCC2)cc1	-3	0.87	1	1	13	1	nt
COc1ccc(C(C)(C)C)cc1NC(=O)c1cccc(S(=O)(=O)N2CCN(C(C)=O)CC2)c1	1	1.1	nt	0.99	-9	nt	nt
COc1cc(NC(C)CCCN)c2ncccc2c1 (centres undefined)	1	0.48	nt	0.99	52*	nt	-49
CCOc1cccc(OCCOCCOc2ccccc2C(C)=O)c1	-7	2.2*	0.9	1.1	-124	9	-219*
CC(=O)NC(=S)Nc1ccccc1C(=O)Nc1ccccc1	21	2.5*	1.4	0.79	-150	-40	-31
COc1ccc(NC(=O)c2ccc(NC3=NC4CS(=O)(=O)CC4S3)cc2)cc1 (centres undefined)	8	0.96	nt	0.92	4	nt	nt
Cc1ccc(NC(=O)CCC(=O)NNC(=S)Nc2ccc(F)cc2F)cc1C	0	2.2*	nt	1	-123	nt	7

Assay outcomes (PubChem)
